Sampled rows, rich in hits. Any-hit rate of the full collection: about 3%.
UBC13 inh = UBC13 polyubiquitin chain formation inhibitors, primary screen, biochemical, TR-FRET, uHTS | Ubiquitin-conjugating enzyme E2 N (Homo sapiens), P61088 | actives 0.47% (n = 330,000) | inhibition, % at 20 µM; in the data active = inhibition above about 45%, passing the limit was not always enough
Target sequence (P61088 whole entry, looked up): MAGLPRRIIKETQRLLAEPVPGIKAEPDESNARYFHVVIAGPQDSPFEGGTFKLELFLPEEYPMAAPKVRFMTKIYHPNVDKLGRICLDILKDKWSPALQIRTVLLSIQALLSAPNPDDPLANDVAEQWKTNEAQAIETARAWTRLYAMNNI
SENP6 inh = SENP6 protease inhibitors, primary screen, biochemical, luminescence, uHTS; Sentrin-specific protease 6 (Homo sapiens), Q9GZR1; Recombinant SENP6 catalytic domain, aminoluciferin luminescence; inhibition, % at 10 µM; actives 1.8% (n = 330,000); AID 2599, 2010;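 active = inhibition above about 50% at the single tested dose, limit read from the data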
SENP8 block-1 = SENP8 protease inhibitors, primary screen, biochemical, luminescence; Sentrin-specific protease 8 (Homo sapiens), Q96LD8; purified SENP8, Z-RLRGG-aminoluciferin cleavage; inhibition, % at 10 µM; actives 1.2% (n = 330,000); AID 2540, 2010; in the data active = inhibition above about 50%
Target sequence (Q96LD8 whole entry, looked up): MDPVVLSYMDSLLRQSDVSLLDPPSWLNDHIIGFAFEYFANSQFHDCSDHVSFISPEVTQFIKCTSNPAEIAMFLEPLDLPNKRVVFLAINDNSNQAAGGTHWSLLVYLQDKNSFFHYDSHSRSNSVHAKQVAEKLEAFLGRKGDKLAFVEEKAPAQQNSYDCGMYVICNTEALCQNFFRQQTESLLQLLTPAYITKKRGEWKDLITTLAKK
Apaf1 inhib = inhibitors of human Apaf-1 apoptosome, primary screen, biochemical, DEVD-Rh110 fluorescence, uHTS; Apoptotic protease-activating factor 1 (Homo sapiens), O14727; reconstituted apoptosome caspase-3 activity; inhibition, % at 20 µM; actives 0.71% (n = 330,000); active = inhibition of at least 40% at 20 µM
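Material: reconstituted apoptosome with Apaf-1, cytochrome c, caspase-9, procaspase-3, dATP; medium: pH 7.5 Hepes buffer with CHAPS, BSA, DTT; also added: cytochrome c and DEVD-Rh110 substrate; timing: 30 min plus 50 min, RT; signal: Rh110 fluorescence intensity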
SENP7 inh = SENP7 protease inhibitors, primary screen, biochemical, luminescence, uHTS | recombinant SENP7, Z-RLRGG-aminoluciferin luminescence, 40 min | inhibition, % at 5 µM | actives 1.5% (n = 330,000) | AID 434973, 2010;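 active = inhibition above about 50% at the single test dose, limit read from the data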
SENP8 block-2 = human SENP8 protease inhibitors, primary screen, biochemical, fluorescence, Nedd8 protein substrate, uHTS | actives 0.64% (n = 360,000) | Sentrin-specific protease 8 (Homo sapiens), Q96LD8 | recombinant SENP8 | inhibition, % at 20 µM; in the data active = inhibition mostly above about 40%, no sharp cut-off; inactive = mostly below about 27%
SENP8 confirm = SENP8 protease inhibitors, retest, confirmation, biochemical, luminescence, single concentration | actives 40% (n = 6,200) | inhibition, % at 12.5 µM | Recombinant SENP8, Z-RLRGG-aminoluciferin luminescence, 60 min | shares compounds with SENP7 inh | AID 488912, 2010;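 active = mean inhibition across replicates above about 50%, limit read from the data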
SENP6 conf = SENP6 protease inhibitors, confirmation, biochemical, luminescence, single concentration | inhibition, % at 12.5 µM | recombinant SENP6, Z-RLRGG-aminoluciferin luminescence | shares compounds with SENP7 inh | actives 58% (n = 6,200)
SENP7 confirm = SENP7 protease inhibitors, retest, confirmation, biochemical, luminescence, single concentration | inhibition, % at 12.5 µM | actives 69% (n = 6,200) | recombinant SENP7, Z-RLRGG-aminoluciferin luminescence, 40 min | shares compounds with SENP7 inh
Casp3 select = caspase-3 protease inhibitors, confirmation, selectivity assay for SENP inhibitor project, biochemical, single concentration. shares compounds with SENP7 inh. purified caspase-3, Z-DEVD-aminoluciferin luminescence, 60 min. inhibition, % at 12.5 µM. actives 60% (n = 6,200);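 active = mean inhibition above about 50%, limit read from the data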
Target sequence (P42574 28-227 limits assumed): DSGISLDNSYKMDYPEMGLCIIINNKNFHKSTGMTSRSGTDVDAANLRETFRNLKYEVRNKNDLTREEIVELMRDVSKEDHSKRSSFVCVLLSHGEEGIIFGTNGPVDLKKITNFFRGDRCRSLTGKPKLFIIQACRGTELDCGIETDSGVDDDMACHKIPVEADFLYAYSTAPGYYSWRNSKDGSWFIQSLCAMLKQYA
Luc interf = counter-screen for SENP inhibitors: luminescence interference; shares compounds with SENP7 inh; Pre-incubated SENP8/Z-RLRGG-aminoluciferin, luciferase luminescence interference; inhibition, % at 12.5 µM; actives 39% (n = 6,200); AID 488919;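 active = mean inhibition above about 50% when retested at one dose, limit read from the data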
Of the large screens only hits and unclear results are named; the others gave an inactive call (follow-up assays come after a bar, where shown).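 The calls were made as follows, unless noted: active = mean inhibition above about 50% in the one-dose retest (limit read from the data); inactive = the rest.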

Cc1ccc(NC(=O)N2CCc3ccccc32)cc1	SENP6 inh 86, SENP8 block-1 89, SENP7 inh 94 | SENP8 confirm 91 | SENP6 conf 94 | SENP7 confirm 101 | Casp3 select 94 | Luc interf 94
N#CC1(c2ccc(NC(=O)c3ccccc3F)cc2)CCCC1	SENP6 inh 84, SENP8 block-1 76, SENP7 inh 76 | SENP8 confirm 80 | SENP6 conf 77 | SENP7 confirm 93 | Casp3 select 74 | Luc interf 64
CCCc1nc2ccc(Cl)cn2c1Cc1ccsc1	none (no result: UBC13 inh, SENP6 inh, SENP8 block-1, Apaf1 inhib, SENP7 inh)
COC(=O)[C@@]12C[C@@H](CC(=O)N3CCC(c4ccccc4)CC3)C(=O)N(Cc3ccc4c(c3)OCO4)C1=CCC(C)(C)C2	none (no result: UBC13 inh, SENP6 inh, SENP8 block-1, Apaf1 inhib, SENP7 inh)
Cc1ccc(S(=O)(=O)N(C)C[C@@H]2Oc3ncc(C#CCC(C)C)cc3C(=O)N([C@H](C)CO)C[C@H]2C)cc1	none (no result: UBC13 inh, SENP6 inh, SENP8 block-1, Apaf1 inhib, SENP7 inh)
O=C(Nc1ccc2c(c1)OCO2)c1ccc(Cl)cc1Cl	SENP6 inh 52, SENP8 block-1 55, SENP7 inh 72 | SENP8 confirm inactive | SENP6 conf 56 | SENP7 confirm 86 | Casp3 select 69 | Luc interf 64
O=C(c1ccc2c(c1)OCCCO2)c1cccs1	SENP6 inh 54 | SENP8 confirm 52 | SENP6 conf inactive | SENP7 confirm 82 | Casp3 select 66 | Luc interf 63
COC(=O)c1ccc(N/C=C/C(=O)c2ccccc2)cc1	SENP6 inh 90, SENP8 block-1 75, SENP7 inh 96 | SENP8 confirm inactive | SENP6 conf inactive | SENP7 confirm inactive | Casp3 select inactive | Luc interf inactive
CC12CC(O)C3C(CCC4=CC(=O)CCC43C)C1CCC2=CCO (stereo not given)	none (no result: UBC13 inh, SENP6 inh, SENP8 block-1, Apaf1 inhib, SENP7 inh)
CC1=CC(=O)C(Sc2ccc(C)cc2)=CC1=O	none (no result: UBC13 inh, SENP6 inh, SENP8 block-1, Apaf1 inhib, SENP7 inh)
Cc1cc(C)nc(NC(=O)/C=C/c2cccs2)c1	SENP7 inh 54 | SENP8 confirm inactive | SENP6 conf inactive | SENP7 confirm 72 | Casp3 select 55 | Luc interf 55
CCCCCCCCN1C(=O)[C@H](CC(=O)NCC2CCCCC2)C[C@@]2(C(=O)OCC)CCC=C12	none (no result: UBC13 inh, SENP6 inh, SENP8 block-1, Apaf1 inhib, SENP7 inh)
COc1ccc(NC(=O)Nc2ccccc2SC)cc1	SENP6 inh 96, SENP8 block-1 92, SENP7 inh 98 | SENP8 confirm 95 | SENP6 conf 96 | SENP7 confirm 101 | Casp3 select 96 | Luc interf inactive
O=C(O)c1ccccc1Nc1ccc(OC(F)F)cc1	SENP8 block-1 55 | SENP8 confirm 61 | SENP6 conf 60 | SENP7 confirm 80 | Casp3 select 66 | Luc interf 74
N#Cc1ccc(-c2nc3c4ccccc4ccn3c2Cc2cccc(Cl)c2)cc1	none (no result: UBC13 inh, SENP6 inh, SENP8 block-1, Apaf1 inhib, SENP7 inh)
Clc1ccccc1/C=C/c1nc(-c2ccccn2)no1	SENP6 inh 96, SENP8 block-1 95, SENP7 inh 100 | SENP8 confirm 99 | SENP6 conf 100 | SENP7 confirm 103 | Casp3 select 98 | Luc interf 74
COc1ccc(NC(=O)C(c2ccncc2)n2c(=O)c(-c3ccccc3)nc3ccccc32)cc1 (stereo not given)	none (no result: UBC13 inh, SENP6 inh, SENP8 block-1, Apaf1 inhib, SENP7 inh)
CC1(C)Cc2c(sc(NC(=O)C(=O)N3CCN(CCO)CC3)c2C(N)=O)CO1	none
COc1ccc(NC(=O)Nc2ccc(N(C)C)cc2)cc1	SENP6 inh 81, SENP7 inh 77 | SENP8 confirm inactive | SENP6 conf 70 | SENP7 confirm 90 | Casp3 select 85 | Luc interf inactive
c1ccc2c(C3=NNC(=NC4CC4)SC3)c[nH]c2c1	SENP6 inh 63 | SENP8 confirm inactive | SENP6 conf inactive | SENP7 confirm 81 | Casp3 select 80 | Luc interf 67
Cc1cccc(/C(N)=N/OC(=O)CCC2CCCCC2)c1	SENP6 inh 82.7 | SENP8 confirm 67.3 | SENP6 conf 90.2 | SENP7 confirm 98.3 | Casp3 select 86.4 | Luc interf 82.7
O=C(Nc1nc2ccccc2[nH]1)c1cccc(Cl)c1	SENP6 inh 57, SENP7 inh 68 | SENP8 confirm inactive | SENP6 conf inactive | SENP7 confirm 86 | Casp3 select 66 | Luc interf inactive
c1cc2c3c(cccc3c1)C(N1CCOCC1)=N2	SENP6 inh 76.3 | SENP8 confirm inactive | SENP6 conf inactive | SENP7 confirm inactive | Casp3 select inactive | Luc interf inactive
COc1ccc(CNC(=O)COC(=O)c2cc(C)nc3ccccc23)cc1	none
CC(C)C[C@@H](CN1CCC[C@H]1CN1C(=O)C(=O)NC[C@@H]1Cc1ccccc1)N1C[C@H](Cc2ccc(O)cc2)N(CC2CCCCCC2)C(=O)C1=O	none (no result: UBC13 inh, SENP6 inh, SENP8 block-1, Apaf1 inhib, SENP7 inh)
CCOc1cc(C2NN=C(c3ccccc3)S2)ccc1OCc1ccccc1Cl (stereo not given)	SENP6 inh 66 | SENP8 confirm 53 | SENP6 conf inactive | SENP7 confirm 84 | Casp3 select 69 | Luc interf 58
Cc1ccnc(NC(=O)c2sc3ccccc3c2Cl)c1	SENP6 inh 71, SENP8 block-1 57, SENP7 inh 89 | SENP8 confirm inactive | SENP6 conf inactive | SENP7 confirm inactive | Casp3 select 55 | Luc interf inactive
O=C(Nc1ccc(F)cc1)C(CCc1ccccc1)N1CCN(c2ccncc2)CC1 (stereo not given)	none (no result: UBC13 inh, SENP6 inh, SENP8 block-1, Apaf1 inhib, SENP7 inh)
CCCCSc1nnc(CSc2nc3nc(C)cc(C)n3n2)o1	SENP7 inh 78 | SENP8 confirm inactive | SENP6 conf inactive | SENP7 confirm inactive | Casp3 select inactive | Luc interf inactive
CC(=O)[C@@]1(O)CCC2C3CC[C@H]4C[C@@H](O)CC[C@]4(C)C3CC[C@@]21C (stereo not given in full)	none

Bioassay records deposited in PubChem by Sanford-Burnham Center for Chemical Genomics.
